Screens: PubChem, several laboratories
CHOP inhibitor – CHOP inhibition in unfolded protein response. CHO-K1 CHOP-promoter luciferase, tunicamycin-induced, 15-18 h. inhibition, % at 10 µM. 3.8% of 220,000 active. AID 2732;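 active = compounds that reduced the stress-induced luciferase reporter signal by more than about 70% of percent inhibition, limit read from the data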
UPR CHOP act – activators of apoptotic arm of unfolded protein response (CHOP); 0.34% of 330,000 active; AID 449763; activation, % at 10 µM; CHO-CHOP luciferase reporter, UPR activation, luminescence; percent of tunicamycin response over DMSO baseline;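 active = at 10 µM dose, activation of 40% or more, normalized to positive control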
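System: CHO-CHOP luciferase reporter cell line; amount: 500 cells/well; buffer or medium: F12 medium containing 10% fetal bovine serum; incubation: 6 h compound exposure at 37 °C after overnight seeding; measured by: luciferase luminescence after 10 min with Steady-Glo reagent; evaluation: % reporter activation, DMSO baseline versus tunicamycin full activation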
PvdQ inh – P. aeruginosa PvdQ acylase inhibition; purified PvdQ acylase, fluorescence plate reader; 0.063% of 340,000 active; inhibition, % at 10 µM; in the data active = inhibition above about 30%, passing the limit was not always enough
UPR XBP1 act – adaptive UPR (XBP1) activation; CHO-XBP1 luciferase reporter, IRE1-XBP1 UPR activation, luminescence; percent of tunicamycin response, DMSO as zero; 0.33% of 330,000 active; activation, % at 20 µM;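 active = versus positive control, 20 µM dose yields 30% or more activation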
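Material: CHO-XBP1 cells stably carrying IRE1-XBP1-driven luciferase reporter / Amount: 1000 cells per well / Compound: 20 µM, 1% DMSO / Times: 6 h treatment, 37 °C / Detection: luciferase luminescence / Measure: % activation of reporter signal versus tunicamycin and DMSO controls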
A number is an active result; ! = a repeat was not active. Shown is part of a subset that was picked to be rich in hits.

CCn1cc(CN2CCc3c([nH]c4ccccc34)C2c2ccc(F)c(OC)c2)c(C)n1 (centres undefined) was read as CHOP inhibitor 70, UPR CHOP act inactive, PvdQ inh inactive and UPR XBP1 act inactive.
CCn1c(Cl)c(C=O)s/c1=N\S(=O)(=O)c1ccccc1 was read as CHOP inhibitor 105.4, UPR CHOP act inactive, PvdQ inh inactive and UPR XBP1 act inactive.
`Cc1ccc2[nH]c(=O)c(CN(Cc3nnnn3C3CCCC3)C3CCCCC3)cc2c1` gave CHOP inhibitor inactive, UPR CHOP act inactive, PvdQ inh inactive and UPR XBP1 act inactive.
Screening Cc1ccc(CN2C(=O)N/C(=C\c3ccc(N4CCOCC4)cc3)C2=O)cc1 returned CHOP inhibitor 92, UPR CHOP act inactive, PvdQ inh inactive and UPR XBP1 act inactive.
For COc1cc(C2C(C(=O)/C=C/c3ccccc3)=C(O)C(=O)N2c2ccccn2)ccc1O (centres undefined) the results were CHOP inhibitor inactive, UPR CHOP act inactive, PvdQ inh inactive and UPR XBP1 act inactive.
`CSc1nc(-c2ccco2)nn1C(=O)c1ccc(C)cc1` gave CHOP inhibitor 80.5, UPR CHOP act inactive, PvdQ inh inactive and UPR XBP1 act inactive.
Screening COc1ccc(C2/C=C\CN(C(=O)OCC3c4ccccc4-c4ccccc43)CC(=O)N2Cc2cccc(F)c2)cc1 (centres undefined) returned UPR CHOP act inactive, PvdQ inh inactive and UPR XBP1 act inactive.
Screening CC(NS(=O)(=O)c1ccc(OCC(=O)Nc2cccc([N+](=O)[O-])c2)cc1)c1ccccc1 (centres undefined) returned CHOP inhibitor inactive and PvdQ inh inactive.
`COc1cccc(NC(=O)Nc2ccc(C(C)(C)C)cc2)c1` gave CHOP inhibitor 93, UPR CHOP act inactive, PvdQ inh inactive and UPR XBP1 act inactive.
CC(C)C(NC(=O)Cc1ccccc1)C(=O)N1CCN(c2cccc(Cl)c2)CC1 (centres undefined) was read as UPR CHOP act inactive, PvdQ inh inactive and UPR XBP1 act inactive.
`CCC(C)c1ccc(-c2cc(C(=O)OCC(=O)Nc3cc(C)on3)c3ccccc3n2)cc1` (centres undefined) gave CHOP inhibitor 84.7, UPR CHOP act inactive, PvdQ inh inactive and UPR XBP1 act inactive.
Screening Cc1nc2ccccc2c(=O)n1NC(=O)c1c(F)cccc1F returned UPR CHOP act inactive, PvdQ inh inactive and UPR XBP1 act inactive.
`CCCC(=O)Nc1nc2ccc3nc(C)sc3c2s1` gave CHOP inhibitor 75.2, UPR CHOP act inactive, PvdQ inh inactive and UPR XBP1 act inactive.
`Cc1cccc(NC(=O)CN2C(=O)S/C(=C\C(=O)Nc3ccc(Cl)cc3)C2=O)c1` gave CHOP inhibitor inactive, UPR CHOP act inactive, PvdQ inh inactive and UPR XBP1 act inactive.
CSc1cccc(NC(=O)C2CCCN(c3ncnc4c3nc3n4CCCCC3)C2)c1 (centres undefined) was read as UPR CHOP act inactive, PvdQ inh inactive and UPR XBP1 act inactive.
O=C1CC(c2cccc(Br)c2)c2cc3c(cc2N1)CCC3 (centres undefined) was read as CHOP inhibitor 107.5, UPR CHOP act inactive, PvdQ inh inactive and UPR XBP1 act inactive.
`CCC1CCCCN1C(=O)CCc1nnc(C2CCCCC2)o1` (centres undefined) gave CHOP inhibitor inactive, UPR CHOP act inactive, PvdQ inh inactive and UPR XBP1 act inactive.
Nc1ccc(C23CC4CC(CC(C4)C2)C3)cc1 was read as CHOP inhibitor 75, UPR CHOP act inactive, PvdQ inh inactive and UPR XBP1 act inactive.
`COc1nnc(-c2ccc(N3CCOCC3)c(NC(=O)c3ccccc3)c2)c2ccccc12` gave CHOP inhibitor 86.3, UPR CHOP act inactive, PvdQ inh inactive and UPR XBP1 act inactive.
Screening O=C(N/N=C\c1ccccc1F)c1ccc(-c2ccccc2)cc1 returned UPR CHOP act inactive, PvdQ inh inactive and UPR XBP1 act inactive.
O=C(O)c1ccc(COc2ccc(CO)cc2Cl)cc1 was read as CHOP inhibitor inactive, UPR CHOP act inactive, PvdQ inh inactive and UPR XBP1 act inactive.
`Cc1ccc(N/C=C/C(=O)C(C)(C)C)c(O)c1` gave CHOP inhibitor 85.6, UPR CHOP act inactive, PvdQ inh inactive and UPR XBP1 act inactive.
Screening CCOCC(=O)Nc1ccccc1C(=O)N1CCOCC1 returned CHOP inhibitor inactive, UPR CHOP act inactive, PvdQ inh inactive and UPR XBP1 act inactive.
O=C(c1cc(C(=O)NCCc2ccccc2)c(=O)n(CCc2ccccc2)c1)c1cc(Cl)ccc1O was read as CHOP inhibitor 82, UPR CHOP act inactive, PvdQ inh inactive and UPR XBP1 act inactive.
`O=C(COc1ccccc1)OCC(=O)c1ccc(S(=O)(=O)N2CCCCC2)cc1` gave UPR CHOP act inactive, PvdQ inh 40 and UPR XBP1 act inactive.
Screening CC(C)(C)c1ccc(CSc2nnc(-c3ccccn3)n2Cc2ccco2)cc1 returned CHOP inhibitor 93.8, UPR CHOP act inactive, PvdQ inh inactive and UPR XBP1 act inactive.
`O=C(NCCC1CCCCN1S(=O)(=O)c1ccccc1)C(=O)NC1CC1` (centres undefined) gave UPR CHOP act inactive, PvdQ inh inactive and UPR XBP1 act inactive.
CC(=O)c1ccccc1NC(=O)c1ccc(OCc2c(C)noc2C)cc1 was read as UPR CHOP act inactive, PvdQ inh inactive and UPR XBP1 act inactive.
For O=C(N/N=C/c1ccc(Cl)cc1)C(=O)N1CCCCCC1 the results were CHOP inhibitor inactive, UPR CHOP act inactive, PvdQ inh inactive and UPR XBP1 act inactive.
Screening CC(C)Oc1cccc(C(=O)Nc2ccccc2N2CCOCC2)c1 returned CHOP inhibitor 73.7, UPR CHOP act inactive, PvdQ inh inactive and UPR XBP1 act inactive.
For O=C(Nc1ccc(C(F)(F)F)cc1)c1cnc(N2CCN(c3ccccn3)CC2)c2ccccc12 the results were CHOP inhibitor 81.2, UPR CHOP act inactive, PvdQ inh inactive and UPR XBP1 act inactive.
For NC(=O)CC(NC(=O)Cc1cccc2ccccc12)c1ccc(NCCc2ccccc2F)c([N+](=O)[O-])c1 (centres undefined) the results were CHOP inhibitor 91.0, UPR CHOP act inactive, PvdQ inh inactive and UPR XBP1 act inactive.
For C[C@@H](C(=O)Nc1ccc(OC(F)F)c(Cl)c1)N1C(=O)C2CC=CCC2C1=O (some centres undefined) the results were UPR CHOP act inactive, PvdQ inh inactive and UPR XBP1 act inactive.
For COc1ccccc1NC(=O)Cn1nnc(-c2ccccc2NC(=O)c2cccs2)n1 the results were CHOP inhibitor inactive, UPR CHOP act inactive, PvdQ inh inactive and UPR XBP1 act inactive.
`Cc1ccc(SC(C)C(=O)Nc2ccccc2-c2ccccc2)cc1` (centres undefined) gave CHOP inhibitor inactive, UPR CHOP act inactive, PvdQ inh inactive and UPR XBP1 act inactive.
